Rows were chosen to be rich in hits. Some 1.3% of all compounds tested hit in one or more screens of this group.
JMJD2C inh: blocks human GASC-1 demethylase activity | inhibition, % at 2.35 µM | 330,000 compounds, 0.069% hits | GST-JMJD2C(1-420) H3K9me3 demethylation, DELFIA europium | AID 2099 | Q9H3R0;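 active = more than half of a compound's replicate wells show inhibition beyond 50%, single wells judged on their own value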;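 also: signal counts dimethyl H3K9 product captured on neutravidin plate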
VLA-4 inh: inhibition in a human VLA-4 binding assay. P13612. VLA-4 expressing cells, ligand binding flow cytometry. inhibition, % (about 7 µM as worked out from the volumes in the protocol). 330,000 compounds, 0.2% hits; in the data active = inhibition above about 50%
procasp3 activ: activates human procaspase-3 | recombinant procaspase-3 D3A, Ac-DEVD-pNA absorbance 405 nm | 330,000 compounds, 0.11% hits | activation, % at 8.5 µM | AID 463141;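 active = activation above the mean of all tested compounds plus 3 SD, cut at about 21% in these data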
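Assay system – Procaspase-3 D3A mutant, all three cleavage aspartates alanine · Controls – DMSO-only low control, 5 µM PC-3 D3A high control · Schedule – 1 h compound preincubation, 2 h substrate hydrolysis at 25 °C · Signal – 405 nm absorbance of p-nitroaniline, reads at 0 and 120 min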
Lipid droplet: hepatic lipid droplet formation modulation. inhibition, % at 6.5 µM. AML12 mouse hepatocytes, oleate lipid droplets, BODIPY imaging. 240,000 compounds, 0.4% hits;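 active = lipid droplet intensity inhibited by at least 50%, with more than 500 cells counted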
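Assay system: AML12 hepatocytes (mouse); Probe or stimulus: oleic acid at 100 µM to induce lipid droplet formation; Dosing: compound at 6.5 µM only; Schedule: compound with oleate, overnight; Detection: fluorescence imaging, 20x objective, two fields per well; Measure: % inhibition of lipid droplet signal.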
GRK2 aptamer HTS: human GRK2 inhibition via aptamer displacement; P25098; bead flow cytometry, FAM-aptamer displacement from GRK2; 330,000 compounds, 0.59% hits; inhibition of aptamer binding, % at 10 µM;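 active = inhibition of aptamer binding above 40%, roughly 3 SD of noise, on plates passing a quality check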;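 also: median bead fluorescence of bound FAM aptamer so fluorescent compounds give negative values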
procasp7 counter: activates human procaspase-7, counter-screen for procaspase-3 activators; P55210; AID 463210; 330,000 compounds, 0.093% hits; recombinant procaspase-7, Ac-DEVD-pNA absorbance 405 nm; D23A/D198A/D206A triple mutant, cannot self-cleave; scale: DMSO 0, 5 µM enzyme 100; activation, % at 8.5 µM;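 active = percent activation above the screen-wide mean plus 3 SD, cut at about 25% in these data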
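Assay system: Uncleavable procaspase-7 mutant enzyme; Input: 2 µM procaspase-7 mutant as dispensed; Also added: DEVD-pNA substrate; Medium: Zinc-free HEPES pH 7.4 with 300 mM NaCl, 0.01% Triton X-100; Timing: 1 h compound preincubation, 2 h substrate cleavage, 25 °C; Measured by: Epi-absorbance of released pNA at 405 nm, two timepoints.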
PC3 D3A act: counter-screen: procaspase-3 (human) activation. shares compounds with procasp7 counter. recombinant PC-3 D3A, Ac-DEVD-pNA absorbance 405 nm; aspartates 9, 28, 175 changed to alanine; 100% = enzyme control. activation, % at 8.5 µM. 290 tested, under 10 active. AID 493114;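 active = mean percent activation across triplicates above a set limit taken from the earlier primary procaspase-3 screen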
Procasp7 act: procaspase-7 (human) activation, dual activator confirmation. shares compounds with procasp7 counter. recombinant procaspase-7, Ac-DEVD-pNA absorbance 405 nm; D23A/D198A/D206A mutant that cannot self-cleave. activation, % at 8.5 µM. 290 tested, under 10 active. AID 493115;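 active = mean activation above a set limit carried over from the earlier primary screen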
A number is an active result.

For O=c1c(-c2nc3ccccc3s2)cccn1Cc1ccccc1 the results were JMJD2C inh inactive, VLA-4 inh inactive, procasp3 activ inactive, GRK2 aptamer HTS inactive, procasp7 counter 56.0, PC3 D3A act inactive and Procasp7 act inactive.
Cn1c2ccccc2c(=O)c2cc(C#CC3(O)CCCCC3)ccc21 was read as JMJD2C inh inactive, VLA-4 inh inactive, procasp3 activ 40.9, Lipid droplet inactive, GRK2 aptamer HTS inactive, procasp7 counter 179.9, PC3 D3A act inactive and Procasp7 act inactive.
For O=C(c1ccco1)c1cc2c(ccc3ccccc32)oc1=O the results were JMJD2C inh inactive, VLA-4 inh inactive, procasp3 activ inactive, GRK2 aptamer HTS inactive, procasp7 counter 26.1, PC3 D3A act inactive and Procasp7 act inactive.
For Cc1ccc(Cn2cccc(-c3nc4ccccc4s3)c2=O)cc1 the results were JMJD2C inh inactive, VLA-4 inh inactive, procasp3 activ inactive, Lipid droplet inactive, GRK2 aptamer HTS inactive, procasp7 counter 43.2, PC3 D3A act inactive and Procasp7 act inactive.
`Cc1cc2cc(CCNC(=O)C(=O)c3c[nH]c4ccccc34)c(=O)[nH]c2cc1C` gave JMJD2C inh inactive, VLA-4 inh inactive, procasp3 activ inactive, Lipid droplet inactive, GRK2 aptamer HTS inactive and procasp7 counter inactive.
C=C[C@@H]1c2cc(C)ccc2N(S(=O)(=O)c2ccc(C)cc2)[C@H](c2ccc(OC(C)=O)cc2)C1(C#N)C#N was read as JMJD2C inh inactive, VLA-4 inh inactive, procasp3 activ inactive, GRK2 aptamer HTS inactive and procasp7 counter inactive.
`COc1ccc(/C=C2\OC(=O)c3c(OC)cccc32)cc1OC` gave JMJD2C inh inactive, VLA-4 inh inactive, procasp3 activ inactive, GRK2 aptamer HTS inactive, procasp7 counter 89.3, PC3 D3A act inactive and Procasp7 act inactive.
CSc1c(CC(=O)Nc2ccccc2Cl)n(Cc2ccccc2)c2ccccc12 was read as JMJD2C inh inactive, VLA-4 inh inactive, procasp3 activ inactive, GRK2 aptamer HTS inactive and procasp7 counter inactive.
`O=C1CCC([N+](=O)[O-])C(c2cccc([N+](=O)[O-])c2)N1` (stereo unspecified) gave JMJD2C inh inactive, VLA-4 inh inactive, procasp3 activ inactive, Lipid droplet inactive, GRK2 aptamer HTS inactive and procasp7 counter inactive.
`COC(=O)c1ccc(CNC(=O)[C@@H]2CCCN2S(=O)(=O)c2ccccc2F)cc1` gave JMJD2C inh inactive, VLA-4 inh inactive, procasp3 activ inactive, GRK2 aptamer HTS inactive, procasp7 counter 26.4, PC3 D3A act inactive and Procasp7 act inactive.
`CCCN1CCN(C(=O)C2CCN(c3ncnc4c3nc3n4CCCCC3)CC2)CC1` gave JMJD2C inh inactive, VLA-4 inh inactive, procasp3 activ inactive, Lipid droplet inactive, GRK2 aptamer HTS inactive and procasp7 counter inactive.
Screening COc1ccc(NC(=O)Nc2ccc3c(c2)C(=O)N([C@H](C)CO)C[C@H](C)[C@@H](CN(C)C(=O)NC(C)C)O3)cc1 returned JMJD2C inh inactive, VLA-4 inh inactive, procasp3 activ inactive, GRK2 aptamer HTS inactive and procasp7 counter inactive.
`CC(=O)N1CCN(C(=O)Cn2c(=O)oc3ccccc32)CC1` gave JMJD2C inh inactive, VLA-4 inh inactive, procasp3 activ inactive, GRK2 aptamer HTS inactive and procasp7 counter inactive.
O=C(O)CC(C(=O)NCc1ccccc1)C1CCCO1 (stereo unspecified) was read as JMJD2C inh inactive, VLA-4 inh inactive, procasp3 activ inactive, GRK2 aptamer HTS inactive, procasp7 counter 27.0, PC3 D3A act inactive and Procasp7 act inactive.
For O=C(COC(=O)CSc1ccc([N+](=O)[O-])cc1)NC1CCCCCCC1 the results were JMJD2C inh inactive, VLA-4 inh inactive, procasp3 activ inactive, GRK2 aptamer HTS inactive and procasp7 counter inactive.

Screens deposited in PubChem BioAssay by several laboratories.
